The record followed here is ChEMBL document CHEMBL1123113, “"Reverse" and "symmetrical" analogues of actinomycin D: metabolic activation and in vitro and in vivo tumor growth inhibitory activities” (J Med Chem, 1985).

One data set concerns CCRF-CEM. Nature of the data set: Inhibitory dose required for the inhibition of human lymphoblastic leukemia cells(CCRF-CEM). It counts as functional. The settings on record: read-out: ID50 (the source's name).
Data set [1] deals with Mus musculus. Nature of the data set: Antitumor activity against B16 melanoma in terms of percentage increase in life span in mice at an optimal dose of 900 ug/kg administered ip. It counts as functional.
Data set [2] has as its system Mus musculus. Nature of the data set: Antitumor activity against P388 leukemia cells in terms of percentage increase in life span in mice at an optimal dose of 1000 ug/kg administered ip. Format: functional.
The species entered for data set [3] is Mus musculus. The data set can be described thus: Dose providing an increase in the life span of 45% over control in P388 tumor bearing mice. The settings on record: read-out: MED. It counts as functional. An outline of the steps:
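MED is the ip dose in mg/kg, given on days 1, 5 and 9 starting 1 day after implantation, that gives a 45% increase in life span over control in P388-bearing mice. It was derived from plotted log-dose response data.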

In data set [4] the test system is Mus musculus. Nature of the data set: Antitumor activity against B16 melanoma in terms of median survival time of mice at an optimal dose of 900 ug/kg administered ip. It counts as functional.
Data set [5] has as its system Mus musculus. The data set can be described thus: Antitumor activity against P388 leukemia cells in terms of median survival time of mice at an optimal dose of 1000 ug/kg administered ip. It counts as functional.
Data set [6] has as its system Mus musculus. The data set can be described thus: In vivo antitumor activity was determined against P388 leukemia mice as number of mice survived after administration of 1000 ug/Kg dose of compound; Value represented as no of survivors/ treated = 2/8. Format: functional.
Data set [7] relates to Mus musculus. Nature of the data set: In vivo antitumor activity was determined against P388 (adriamycin sensitive tumors) as number of mice survived after administration of 0.3-1.8 mg/kg, ip dose of compound; Value represented as no of survivors/ treated = 4/8. Format: functional.
The subject of data set [8] is Mus musculus. Nature of the data set: In vivo antitumor activity was determined against B16 melanoma mice as number of mice survived after administration of 900 ug/Kg dose of compound; Value represented as no of survivors/ treated = 2/9.
Data set [9] relates to Mus musculus. Nature of the data set: Antitumor activity against P388 leukemia cells in terms of percentage increase in life span in mice at an optimal dose of 300 ug/kg administered ip. Format: functional.
The species named for data set [10] is Mus musculus. Nature of the data set: Antitumor activity against B16 melanoma in terms of percentage increase in life span in mice after 65 days. It counts as functional.
Data set [11] is described as follows: Minimum tolerated dose is the lethal dose for 10% normal mice for deaths during 21 days. It counts as ADME, organism-based. The conditions noted are these: mouse, in vivo. Put shortly: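 Tumor-free male BDF1 mice (18–22 g) received a broad dose range ip in 5% dimethyl sulfoxide-saline on days 1, 5 and 9. Deaths were recorded over 21 days. The LD10 (dose killing 10% of animals) was calculated from a plot of log-dose vs. percent mortality.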

The test system of data set [12] is Mus musculus. Nature of the data set: Antitumor activity against P388 leukemia cells in terms of median survival time of mice at an optimal dose of 300 ug/kg administered ip. It counts as functional.
In data set [13] the test system is Mus musculus. The data set can be described thus: Antitumor activity against B16 melanoma in terms of median survival time of mice at an optimal dose of 250 ug/kg administered ip. It counts as functional.
In data set [14] the test system is Mus musculus. The data set can be described thus: In vivo antitumor activity was determined against P388 leukemia mice as number of mice survived after administration of 300 ug/Kg dose of compound; Value represented as no of survivors/ treated = 0/8. Format: functional.
The test system of data set [15] is Mus musculus. Nature of the data set: In vivo antitumor activity was determined against B16 melanoma mice as number of mice survived after administration of 250 ug/Kg dose of compound; Value represented as no of survivors/ treated = 2/9. It counts as functional.
The test system of data set [16] is P388. Nature of the data set: Inhibition of DNA synthesis was measured as the concentration required to cause 50% reduction (in 1h) in methyl [3H]thymidine incorporation into acid precipitable material using P388 cells. Format: functional. The conditions noted are these: Mus musculus, read-out: ID50 (the source's name). An outline of the steps:
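P388 cells were exposed for 1 h. IC50 (µM) was taken as 50% reduction of methyl-[3H]thymidine (DNA) or 2-[14C]uridine (RNA) incorporation into acid-precipitable material. The ratio is IC50 DNA divided by IC50 RNA.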

Data set [17] concerns P388. Nature of the data set: Inhibition of RNA synthesis was measured as the concentration required to cause 50% reduction (in 1h) in 2-[14C]uridine incorporation into acid precipitable material using P388 cells. Format: functional. The settings on record: Mus musculus, P388, 1 h; read-out: ID50 (the source's name).
Data set [18] is filed under the species Rattus norvegicus. Nature of the data set: Compound tested for NADPH oxidation in rat hepatic mycrosomal incubation. It counts as functional. Put shortly: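 Phenobarbital-induced male Sprague-Dawley rat liver microsomes were placed in both cuvettes, without epinephrine. NADPH 0.4 mM was added to the sample side only, and absorbance was read at 340 nm. Percent stimulation = (drug rate − basal)/basal × 100. Values are the average ± standard errors of triplicates.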

For data set [19], the species on record is Rattus norvegicus. Nature of the data set: Compound tested for adrenochrome formation in rat hepatic mycrosomal incubation. It counts as functional. An outline of the steps:
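Adrenochrome assay for superoxide: epinephrine in 0.01 N HCl plus 300 µg of phenobarbital-induced rat liver microsomes at 37 °C. NADPH 0.4 mM was added to the sample side 1 min later, and the rate was read at 480 nm (ε 4.02 mM−1 cm−1). Drugs were at ≤100 µM, made in 150 mM KCl–50 mM Tris, pH 7.4. Percent stimulation is over basal rate, in triplicate.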

Data set [20] can be described thus: Therapeutic index ([…]) value of the compound. The settings on record: read-out: TI. Put shortly:
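MED is the dose giving a 45% increase in life span over control in male BDF1 mice implanted ip with 10^6 P388 cells and treated ip on days 1, 5 and 9. MTD is the 21-day LD10 in tumor-free male BDF1 mice (18–22 g), dosed ip on the same days. Both values come from plotted log-dose response data.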

Data set [21] deals with Mus musculus. Nature of the data set: Antitumor activity against P388 leukemia cells in terms of percentage increase in life span in mice at an optimal dose of 600 ug/kg administered ip. It counts as functional.
The subject of data set [22] is Mus musculus. Nature of the data set: Antitumor activity against B16 melanoma in terms of percentage increase in life span in mice at an optimal dose of 300 ug/kg administered ip. Format: functional.
Data set [23] relates to Mus musculus. Nature of the data set: Antitumor activity against P388 leukemia cells in terms of median survival time of mice at an optimal dose of 600 ug/kg administered ip. Format: functional.
Data set [24] has as its system Mus musculus. The data set can be described thus: Antitumor activity against B16 melanoma in terms of median survival time of mice at an optimal dose of 300 ug/kg administered ip. It counts as functional.
For data set [25], the system named is Mus musculus. The data set can be described thus: In vivo antitumor activity was determined against P388 leukemia mice as number of mice survived after administration of 600 ug/Kg dose of compound; Value represented as no of survivors/ treated = 4/8. Format: functional.
In data set [26] the test system is Mus musculus. Nature of the data set: In vivo antitumor activity was determined against B16 melanoma mice as number of mice survived after administration of 300 ug/Kg dose of compound; Value represented as no of survivors/ treated = 4/9. Format: functional.

SMILES strings stand for the structures. pIC50: −log10 of the molar value. Several values for one entry are separate records, joined by “and”; a condition that tells them apart may be missing. Identical values can stand only once.

Regarding `Cc1c2oc3c(C)c4oc(-c5ccccc5)nc4c(C(=O)N[C@@H]4C(=O)N[C@H](C(C)C)C(=O)N5CCC[C@H]5C(=O)N(C)CC(=O)N(C)[C@@H](C(C)C)C(=O)O[C@@H]4C)c3nc-2c(C(=O)N[C@@H]2C(=O)N[C@H](C(C)C)C(=O)N3CCC[C@H]3C(=O)N(C)CC(=O)N(C)[C@@H](C(C)C)C(=O)O[C@@H]2C)cc1=O`, in the data set on CCRF-CEM, the pIC50 is 6.30. The compound also yielded an ILS at 0.9 mg/kg in the data set with Mus musculus [1] of 55%. Moreover, in the data set on Mus musculus [2], the “ILS (Sur)” value was 186%. Moreover, in the data set filed under Mus musculus [3], the minimal effective dose is 0.2 mg/kg. The MST in the data set with Mus musculus [4] was 45 days; in the data set with Mus musculus [5], 31.5 days. Also, the Survivors was 2 in the data set on Mus musculus [6], 4 with Mus musculus [7] and 2 in the data set on Mus musculus [8].

Consider `Cc1c2oc3c(C)ccc(C(=O)N[C@@H]4C(=O)N[C@H](C(C)C)C(=O)N5CCC[C@H]5C(=O)NCC(=O)N[C@@H](C(C)C)C(=O)O[C@@H]4C)c3nc-2c(C(=O)N[C@@H]2C(=O)N[C@H](C(C)C)C(=O)N3CCC[C@H]3C(=O)NCC(=O)N[C@@H](C(C)C)C(=O)O[C@@H]2C)c(N)c1=O` [ACTINOMYCITIN], for which the pIC50 in the data set with CCRF-CEM was 7.30; in the data set on P388 [16], 8.95; in the data set on P388 [17], 10.30. In addition, the increase in lifespan (ILS) at 0.3 mg/kg with Mus musculus [9] was 136%. The same compound had an increase in lifespan (ILS) in the data set filed under Mus musculus [10] of 48%. Besides, the MTD at 504 h in data set [11] is 0.25 mg/kg. Further, the minimal effective dose in the data set filed under Mus musculus [3] came out at 0.0625 mg/kg. In addition, the MST with Mus musculus [12] is 26 days; in the data set on Mus musculus [13] it was 43 range. For the same compound, the Survivors with Mus musculus [14] came out at 0; in the data set with Mus musculus [15] it was 2. Moreover, the NADPH oxidation in the data set filed under Rattus norvegicus [18] was 9.11 nM min-1 (mg of protein)-1 and 10.01 nM min-1 (mg of protein)-1. Besides, the adrenochrome formation in the data set listed under Rattus norvegicus [19] was 2.11 nM min-1 (mg of protein)-1 and 2.29 nM min-1 (mg of protein)-1. The selectivity ratio in [20] came to 4.

Turning to `Cc1c2oc3c(C)c(O)c(N)c(C(=O)N[C@@H]4C(=O)N[C@H](C(C)C)C(=O)N5CCC[C@H]5C(=O)N(C)CC(=O)N(C)[C@@H](C(C)C)C(=O)O[C@@H]4C)c3nc-2c(C(=O)N[C@@H]2C(=O)N[C@H](C(C)C)C(=O)N3CCC[C@H]3C(=O)N(C)CC(=O)N(C)[C@@H](C(C)C)C(=O)O[C@@H]2C)c(N)c1=O`, the pIC50 in the data set with CCRF-CEM is 7.52. In addition, the ILS at 0.6 mg/kg with Mus musculus [21] came to 382%. Also, the increase in life span (ILS) at 0.3 mg/kg with Mus musculus [22] turned out to be 96%. Besides, in the data set listed under Mus musculus [3], the minimal effective dose came out at 0.025 mg/kg. For the same compound, the MST was 52 days in the data set on Mus musculus [23] and 57 days in the data set with Mus musculus [24]. The Survivors in the data set with Mus musculus [25] and in the data set on Mus musculus [26] was 4 each time. In addition, the NADPH oxidation in the data set listed under Rattus norvegicus [18] was 64.3 nM min-1 (mg of protein)-1. The adrenochrome formation in the data set filed under Rattus norvegicus [19] is 19.3 nM min-1 (mg of protein)-1.
